For orientation: MIC means the least concentration at which growth counts as inhibited. Read a high MIC as a need for much substance.

The values that follow come from ChEMBL document CHEMBL1671655, “Anidulafungin is fungicidal and exerts a variety of postantifungal effects against Candida albicans, C. glabrata, C. parapsilosis, and C. krusei isolates” (2009).

Assay [1] has as its system Candida parapsilosis. As to the kind of experiment: Fungicidal activity against Candida parapsilosis isolate A assessed as log reduction in bacterial count at MIC after 48 hrs by time-kill analysis. The format is functional. As to conditions: Lodderomyces parapsilosis. Put shortly:
(§1)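 Isolates subcultured twice on SDA, then suspended to 0.5 McFarland and diluted into RPMI 1640 (MOPS, pH 7.0) with or without anidulafungin, giving about 1 x 10^5 to 5 x 10^5 CFU/ml. Tubes were shaken at 35°C. Samples were taken at 0, 2, 4, 8, 12, 24 and 48 h, serially diluted 10-fold, plated on SDA, and CFU counted after 48 h at 35°C. Each isolate was run twice; mean values.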

For assay [2], the system named is Candida parapsilosis. Description: Fungicidal activity against Candida parapsilosis isolate S assessed as log reduction in bacterial count at 16 times MIC after 48 hrs by time-kill analysis. As to conditions: Lodderomyces parapsilosis. The format is functional. Put shortly:
as §1

The subject of assay [3] is Candida parapsilosis. As to the kind of experiment: Fungicidal activity against Candida parapsilosis isolate S assessed as log reduction in bacterial count at MIC after 48 hrs by time-kill analysis. It is filed as functional. As to conditions: Lodderomyces parapsilosis. Put shortly: as §1
Assay [4] deals with Pichia kudriavzevii. Description: Fungicidal activity against Candida krusei isolate 1 assessed as log reduction in bacterial count at MIC after 48 hrs by time-kill analysis. It is filed as functional. As to conditions: isolate 1, 48 h. Put shortly:
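Isolates subcultured twice on SDA, suspended to 0.5 McFarland, giving ~1 x 10^5 to 5 x 10^5 CFU/ml in MOPS-buffered RPMI 1640 (pH 7.0) with or without drug at multiples of MIC (MIC by CLSI M27-A3). Tubes shaken at 35°C with continuous drug. Sampled at 0–48 h, diluted 10-fold and plated on SDA; CFU counted after 48 h at 35°C. Run twice per isolate; means.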

In assay [5] the test system is Candida albicans. As to the kind of experiment: Fungicidal activity against Candida albicans isolate 2 assessed as log reduction in bacterial count at MIC after drug exposure for 1 hr followed by washout measured after 48 hrs in the absence of drug by PAFE study. It is filed as functional. Put shortly: (§2)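 Starting inoculum ~1 x 10^5 to 5 x 10^5 CFU/ml in MOPS-buffered RPMI 1640 (pH 7.0) with drug at multiples of the CLSI M27-A3 MIC. After 1 h at 35°C, cells washed and centrifuged three times at 1,400 x g for 10 min, then resuspended in warm drug-free RPMI. Shaken at 35°C and plated on SDA at 0–48 h; CFU counted after 48 h. Run twice per isolate; means.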

Assay [6] deals with Nakaseomyces glabratus. Description: Fungicidal activity against Candida glabrata isolate 1 assessed as log reduction in bacterial count at 16 times MIC after drug exposure for 1 hr followed by washout measured after 48 hrs in the absence of drug by PAFE study. The format is functional. Put shortly: as §2
For assay [7], the system named is Nakaseomyces glabratus. Description: Antifungal activity against Candida glabrata isolate 1 assessed as time period for bacterial growth inhibition at 4 times MIC after 1 hr drug exposure. The format is functional. Put shortly: (§3)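 Inoculum of about 1 x 10^5 to 5 x 10^5 CFU/ml in MOPS-buffered RPMI (pH 7.0), shaken at 35°C and exposed to drug for 1 h. Cells then washed and centrifuged three times and resuspended in drug-free warm RPMI. Samples plated on SDA at 0, 2, 4, 8, 12, 24 and 48 h, with CFU counted after 48 h at 35°C. Run twice per isolate; values are means.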

The subject of assay [8] is Candida albicans. Description: Antifungal activity against Candida albicans isolate 2 by CLSI M27-A3 broth microdilution method. It is filed as functional. Put shortly:
(§4)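 CLSI M27-A3 broth microdilution in RPMI 1640 buffered to pH 7.0 with MOPS. Starting inoculum 0.5 x 10^3 to 2.5 x 10^3 cells/ml, incubated at 35°C. MIC read as the lowest concentration giving >50% growth reduction versus control. Each isolate tested on at least three occasions.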
In general terms: Broth dilution looks for growth in wells or tubes with falling amounts of substance.

In assay [9] the test system is Pichia kudriavzevii. As to the kind of experiment: Antifungal activity against Candida krusei isolate 1 by CLSI M27-A3 broth microdilution method. It is filed as functional. Put shortly:
as §4

Assay [10] has as its system Candida albicans. As to the kind of experiment: Antifungal activity against Candida albicans ATCC 90028 assessed as time period for bacterial growth inhibition at 16 times MIC after 1 hr drug exposure. The format is functional. Put shortly: as §3
Assay [11] relates to Nakaseomyces glabratus. As to the kind of experiment: Increase in susceptibility to SDS in Candida glabrata isolate 1 assessed as cell wall damage at MIC after 1 hr relative to control. It is filed as functional, organism-based. Put shortly:
(§5)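 Cells recovered 8 h after a 1-h drug exposure were grown in YPD with 1% glucose to exponential phase and adjusted to OD599 0.1. Undiluted culture and 10-fold serial dilutions were spotted onto YPD plates containing SDS (0.01 to 0.04%), then incubated 72 h at 30°C. Growth compared with unexposed control cells; triplicate.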

The subject of assay [12] is Pichia kudriavzevii. Description: Increase in susceptibility to SDS in Candida krusei isolate ATCC 6258 assessed as cell wall damage at MIC after 1 hr relative to control. It is filed as functional, organism-based. Put shortly:
as §5

The subject of assay [13] is Nakaseomyces glabratus. As to the kind of experiment: Increase in susceptibility to SDS in Candida glabrata isolate 3 assessed as cell wall damage at 4 times MIC after 1 hr relative to control. The format is functional, organism-based. Put shortly:
as §5

The test system of assay [14] is Candida parapsilosis. Description: Increase in susceptibility to SDS in Candida parapsilosis isolate A assessed as cell wall damage at 16 times MIC after 1 hr relative to control. The format is functional, organism-based. Put shortly:
as §5

For assay [15], the system named is Candida albicans. Description: Increase in susceptibility to calcofluor white in Candida albicans isolate 1 assessed as cell wall damage at 4 times MIC after 1 hr relative to control. The format is functional, organism-based. Put shortly:
(§6)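 Cells recovered 8 h after a 1-h drug exposure were grown to exponential phase in YPD with 1% glucose and adjusted to OD599 0.1. Undiluted and 10-fold serially diluted cultures were spotted onto YPD plates containing calcofluor white, then incubated at 30°C for 72 h. Growth compared with no-drug control cells; triplicate.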

Assay [16] relates to Pichia kudriavzevii. Description: Increase in susceptibility to calcofluor white in Candida krusei isolate ATCC 6258 assessed as cell wall damage at 4 times MIC after 1 hr relative to control. It is filed as functional, organism-based. Put shortly:
as §6

Assay [17] has as its system Candida albicans. As to the kind of experiment: Increase in susceptibility to calcofluor white in Candida albicans ATCC 90028 assessed as cell wall damage at 16 times MIC after 1 hr relative to control. It is filed as functional, organism-based. Put shortly:
as §6

Assay [18] deals with Candida parapsilosis. As to the kind of experiment: Antifungal activity against Candida parapsilosis isolate A assessed as cell wall damage at 4 times MIC by Transmission electron microscopy. It is filed as functional, organism-based. Put shortly:
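Cells recovered 8 h after a 1-h drug exposure were grown on SDA for 24 h at 35°C. Colonies fixed at 4°C in 0.1 M cacodylate (pH 7.2) with 2% glutaraldehyde and 2% paraformaldehyde, ethanol-dehydrated and embedded in Lowicryl K4M. Thin sections examined by transmission EM.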

The subject of assay [19] is Nakaseomyces glabratus. Description: Inhibition of Candida glabrata isolate 1 adherence to human buccal epithelial cells at 4 times MIC after 1 hr by adherence assay relative to control. The format is functional, Epithelial cell. Put shortly:
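Candida collected 8 h after a 1-h 4x MIC pulse and washout were grown on SDA for 24 h at 35°C. Buccal epithelial cells were pooled from three donors and washed in PBS. Cells (1 x 10^5/ml) were mixed 1:1 by volume with Candida (1 x 10^6/ml) and shaken 1 h at 37°C. Mixtures were filtered, washed, and Gram-stained, and Candida were counted per 100 epithelial cells. Run in duplicate on ≥2 occasions; Student's t test against unexposed controls.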

Assay [20] relates to Candida parapsilosis. As to the kind of experiment: Antifungal activity against Candida parapsilosis isolate A coincubated with mouse J774 macrophages assessed as macrophage induced bacterial cell killing at 4 times MIC (reference value: 19 +/- 9 %). It is filed as functional.
The test system of assay [21] is Candida parapsilosis. As to the kind of experiment: Antifungal activity against Candida parapsilosis isolate 1 coincubated with mouse J774 macrophages assessed as macrophage induced bacterial cell killing at 4 times MIC (reference value: 22 +/- 12 %). It is filed as functional.

Values after ≈ are worked out from the molar mass of the structure shown. Active and inactive are the calls of the source. The calls are words filed in the database; no cut-off is given here. Starred links: 1 amine or outer side, 2 acyl side, 3 side chain; linkers in the order of their positions; H or OH if unused. Positions of bridges follow the written chain, without caps; N, C: chain ends. Non-standard residues stand in square brackets, D forms with d. Residues, ends and D or L forms follow the SMILES beside them. *: point of attachment. pTerphenylCO(4''-OnC5H11) = CCCCCOc1ccc(-c2ccc(-c3ccc(C(=O)*)cc3)cc2)cc1; Orn(4R-OH,5R-OH) = O=C([C@H](C[C@@H](O)[C@@H](O)N[*:3])N[*:1])[*:2]; hTyr(3S-OH,4S-OH) = N[C@H](C(=O)O)[C@H](O)[C@@H](O)c1ccc(O)cc1; Pro(3S-OH,4S-Me) = C[C@H]1CN[C@H](C(=O)O)[C@H]1O; Hyp = O=C(O)[C@@H]1C[C@@H](O)CN1

Consider `CCCCCOc1ccc(-c2ccc(-c3ccc(C(=O)N[C@H]4C[C@@H](O)[C@@H](O)NC(=O)[C@@H]5[C@@H](O)[C@@H](C)CN5C(=O)[C@H]([C@@H](C)O)NC(=O)[C@H]([C@H](O)[C@@H](O)c5ccc(O)cc5)NC(=O)[C@@H]5C[C@@H](O)CN5C(=O)[C@H]([C@@H](C)O)NC4=O)cc3)cc2)cc1` [ANIDULAFUNGIN] ({pTerphenylCO(4''-OnC5H11)}-[Orn(4R-OH,5R-OH)]T[Hyp][hTyr(3S-OH,4S-OH)]T[Pro(3S-OH,4S-Me)]; lactam 1-C), for which the log reduction turned out to be 1.76 log CFU/ml in the assay with Candida parapsilosis [1]; 3.11 log CFU/ml with Candida parapsilosis [2]; 1.32 log CFU/ml with Candida parapsilosis [3]; 1.74 log CFU/ml in the assay on Pichia kudriavzevii [4]; 0.86 with Candida albicans [5]; 3.36 with Nakaseomyces glabratus [6]. Further, the Time in the assay with Nakaseomyces glabratus [7] and in the assay with Candida albicans [10] was 8 h in each case. Further, the MIC with Candida albicans [8] and with Pichia kudriavzevii [9] was 0.03 µg/mL (≈ 0.0263 µM) in each case. In addition, the result in the assay with Nakaseomyces glabratus [11], in the assay with Pichia kudriavzevii [12], in the assay on Nakaseomyces glabratus [13], in the assay on Candida parapsilosis [14], with Candida albicans [15] and in the assay with Pichia kudriavzevii [16] was Active. Besides, the result in the assay with Candida albicans [17] and with Candida parapsilosis [18] was Active. The “inhibition (INH)” value was 62% with Nakaseomyces glabratus [19], 42% in the assay with Candida parapsilosis [20] and 27% in the assay on Candida parapsilosis [21].
